ChEMBL document CHEMBL1146073, “A pyridazine series of alpha2/alpha3 subtype selective GABA A agonists for the treatment of anxiety” (J Med Chem, 2006)

Experiments:
[1] = molecular target: T1, GABA-A receptor; alpha-5/beta-3/gamma-2 (Homo sapiens) (UniProt P18507+P28472+P31644); experiment: Efficacy against recombinant human GABA-Aalpha5 plus beta-3-gamma-2 expressed in L(tk-) cells by whole cell patch clamp method; assay type: functional, cell-based
In short: (§1)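 Whole-cell patch clamp on αxβ3γ2 receptors stably expressed in L(tk-) cells, measuring the effect on current evoked by an EC20-equivalent of GABA. Reported relative to full agonist chlordiazepoxide (=1.0), or as direct percent modulation of the EC20 control, with inverse agonism given as percent. Mean of at least four independent experiments.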

[2] = molecular target: GABA-A receptor; alpha-2/beta-3/gamma-2 (Homo sapiens) (UniProt P18507+P28472+P47869); experiment: Efficacy against recombinant human GABA-Aalpha2 plus beta-3-gamma-2 expressed in L(tk-) cells by whole cell patch clamp method relative to chlordiazepoxide; assay type: functional, cell-based; in short: as §1
[3] = Plasma clearance in rat; assay type: ADME, organism-based
In short: (§2)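 Pharmacokinetics from six animals per species: three dosed iv and three dosed po.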

[4] = Stability in dog assessed as liver microsomal turnover; assay type: ADME, Canis lupus familiaris; details: liver microsomes, read-out: Stability
In short: (§3)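 Test compound at 1 µM, with diazepam as control, incubated 0.25 h with pooled liver microsomes at 0.5 mg/mL protein. Compound remaining quantified by LC/MS/MS. Turnover is the mean of three determinations.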

[5] = molecular target: T2, GABA-A receptor; alpha-1/beta-3/gamma-2 (Homo sapiens) (UniProt P14867+P18507+P28472); experiment: Efficacy against recombinant human GABA-Aalpha1 plus beta-3-gamma-2 expressed in L(tk-) cells by whole cell patch clamp method; assay type: functional, cell-based; in short: as §1
[6] = molecular target: GABA-A receptor; anion channel (Rattus norvegicus) (UniProt O09028+P15431+P18506+P18508+P19969+P20236+P23574+P23576+P28471+P28473+P30191+P62813+P63079+P63138+Q91ZM7+Q9ES14); experiment: Receptor occupancy in vivo by displacement of [3H]Ro 15-1788 binding from GABA-A receptor in rat, po; assay type: functional, organism-based
In short: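 Rat in vivo occupancy measured by [3H]Ro 15-1788 binding after oral dosing. Rats taken as a subgroup after the plus-maze trial, i.e. 30 min post-dose or later. ED50 derived from dose-dependent occupancy. Mean ± SEM, n = 5-10/group.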

[7] = Oral bioavailability in rat; assay type: ADME, organism-based; details: in vivo; in short: as §2
[8] = molecular target: T3, GABA-A receptor; alpha-3/beta-3/gamma-2 (Homo sapiens, UniProt P18507+P28472+P34903); experiment: Displacement of [3H]Ro-151788 from recombinant human GABA-Aalpha3 receptor plus beta3gamma2; assay type: protein-complex assay
T3 sequence (P18507 whole entry): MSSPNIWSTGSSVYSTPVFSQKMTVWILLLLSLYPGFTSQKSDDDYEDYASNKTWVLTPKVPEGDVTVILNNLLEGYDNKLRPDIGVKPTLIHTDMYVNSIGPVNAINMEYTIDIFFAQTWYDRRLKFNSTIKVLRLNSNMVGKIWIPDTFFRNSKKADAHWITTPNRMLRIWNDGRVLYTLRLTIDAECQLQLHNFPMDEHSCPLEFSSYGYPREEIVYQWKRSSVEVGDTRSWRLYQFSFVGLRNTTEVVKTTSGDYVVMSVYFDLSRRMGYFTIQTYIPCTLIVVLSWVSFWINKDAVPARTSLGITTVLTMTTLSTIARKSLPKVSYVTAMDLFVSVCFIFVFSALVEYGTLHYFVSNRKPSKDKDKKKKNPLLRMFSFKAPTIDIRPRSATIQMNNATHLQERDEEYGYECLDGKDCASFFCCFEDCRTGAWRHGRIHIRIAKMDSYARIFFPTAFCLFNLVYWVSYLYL
T3 sequence (P28472 whole entry): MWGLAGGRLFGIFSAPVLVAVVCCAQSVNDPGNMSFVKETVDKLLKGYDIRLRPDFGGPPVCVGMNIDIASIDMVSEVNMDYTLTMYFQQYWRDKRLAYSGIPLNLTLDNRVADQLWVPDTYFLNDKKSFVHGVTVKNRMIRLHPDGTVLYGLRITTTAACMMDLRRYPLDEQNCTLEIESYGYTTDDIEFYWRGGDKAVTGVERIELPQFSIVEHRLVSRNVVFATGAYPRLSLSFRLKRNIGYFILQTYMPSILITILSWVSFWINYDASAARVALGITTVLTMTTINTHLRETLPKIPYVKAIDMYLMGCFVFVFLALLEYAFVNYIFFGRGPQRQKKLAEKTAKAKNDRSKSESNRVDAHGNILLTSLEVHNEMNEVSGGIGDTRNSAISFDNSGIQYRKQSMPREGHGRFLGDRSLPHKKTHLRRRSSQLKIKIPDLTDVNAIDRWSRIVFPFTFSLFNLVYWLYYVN
T3 sequence (P34903 whole entry): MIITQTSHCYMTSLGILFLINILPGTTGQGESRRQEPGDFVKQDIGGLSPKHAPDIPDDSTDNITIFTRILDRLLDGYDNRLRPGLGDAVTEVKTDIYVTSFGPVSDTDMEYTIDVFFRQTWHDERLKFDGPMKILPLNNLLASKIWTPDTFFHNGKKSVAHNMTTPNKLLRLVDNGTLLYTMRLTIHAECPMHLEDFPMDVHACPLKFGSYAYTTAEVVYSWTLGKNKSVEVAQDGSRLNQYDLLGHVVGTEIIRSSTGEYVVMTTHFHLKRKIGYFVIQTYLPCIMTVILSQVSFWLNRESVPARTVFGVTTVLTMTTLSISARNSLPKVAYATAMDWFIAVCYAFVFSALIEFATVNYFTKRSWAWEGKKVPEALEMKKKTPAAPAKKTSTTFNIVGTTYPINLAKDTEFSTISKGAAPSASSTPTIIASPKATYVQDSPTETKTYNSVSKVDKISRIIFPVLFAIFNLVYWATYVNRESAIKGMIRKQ
In short: (§4)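 Benzodiazepine-site binding on stably transfected αxβ3γ2 receptors (x = 1, 2, 3 or 5). Inhibition curves run with [3H]Ro15-1788 at roughly twice its Kd. Ki derived by Cheng-Prusoff equation. Mean of three to six determinations.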

[9] = molecular target: T4, GABA-A receptor; alpha-5/beta-3/gamma-2 (Homo sapiens, UniProt P18507+P28472+P31644); experiment: Displacement of [3H]Ro-151788 from recombinant human GABA-Aalpha5 receptor plus beta3gamma2; assay type: protein-complex assay; in short: as §4
T4 sequence (P18507 whole entry): T3 sequence (P18507 whole entry)
T4 sequence (P28472 whole entry): T3 sequence (P28472 whole entry)
T4 sequence (P31644 whole entry): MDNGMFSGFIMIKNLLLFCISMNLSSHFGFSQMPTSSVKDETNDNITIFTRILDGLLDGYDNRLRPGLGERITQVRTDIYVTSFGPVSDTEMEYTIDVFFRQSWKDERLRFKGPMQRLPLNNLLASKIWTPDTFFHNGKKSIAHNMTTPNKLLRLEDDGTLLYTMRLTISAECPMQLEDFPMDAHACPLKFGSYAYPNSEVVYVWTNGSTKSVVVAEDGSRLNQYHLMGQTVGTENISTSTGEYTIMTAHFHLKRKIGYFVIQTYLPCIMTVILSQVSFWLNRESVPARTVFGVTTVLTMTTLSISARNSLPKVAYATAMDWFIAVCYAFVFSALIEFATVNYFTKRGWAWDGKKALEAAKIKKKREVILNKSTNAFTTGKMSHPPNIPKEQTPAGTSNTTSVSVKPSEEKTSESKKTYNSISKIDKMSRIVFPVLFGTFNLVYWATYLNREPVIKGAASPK

[10] = Stability in human assessed as liver microsomal turnover; assay type: ADME, Microsome; details: liver microsomes, read-out: Stability; in short: as §3
[11] = Stability in rat assessed as liver microsomal turnover; assay type: ADME, Microsome; details: liver microsomes, read-out: Stability; in short: as §3
[12] = Half life in rat; assay type: ADME, organism-based; details: in vivo; in short: as §2
[13] = molecular target: T5, GABA-A receptor; alpha-1/beta-3/gamma-2 (Homo sapiens, UniProt P14867+P18507+P28472); experiment: Displacement of [3H]Ro-151788 from recombinant human GABA-Aalpha1 receptor plus beta3gamma2; assay type: protein-complex assay; in short: as §4
T5 sequence (P14867 whole entry): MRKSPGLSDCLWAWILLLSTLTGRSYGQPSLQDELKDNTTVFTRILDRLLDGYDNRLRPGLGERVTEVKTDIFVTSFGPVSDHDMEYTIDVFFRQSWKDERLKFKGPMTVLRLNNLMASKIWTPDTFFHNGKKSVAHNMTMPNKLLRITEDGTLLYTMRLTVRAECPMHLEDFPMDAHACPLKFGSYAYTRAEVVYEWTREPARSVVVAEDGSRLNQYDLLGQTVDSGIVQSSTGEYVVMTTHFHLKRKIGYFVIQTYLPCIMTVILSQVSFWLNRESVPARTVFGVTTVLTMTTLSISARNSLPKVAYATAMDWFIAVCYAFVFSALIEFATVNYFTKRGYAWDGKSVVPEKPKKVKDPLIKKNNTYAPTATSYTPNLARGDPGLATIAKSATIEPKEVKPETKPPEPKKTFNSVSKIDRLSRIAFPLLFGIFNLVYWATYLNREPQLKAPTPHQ
T5 sequence (P18507 whole entry): T3 sequence (P18507 whole entry)
T5 sequence (P28472 whole entry): T3 sequence (P28472 whole entry)

[14] = molecular target: GABA-A receptor; alpha-3/beta-3/gamma-2 (Homo sapiens) (UniProt P18507+P28472+P34903); experiment: Efficacy against recombinant human GABA-Aalpha3 plus beta-3-gamma-2 expressed in L(tk-) cells by whole cell patch clamp method relative to chlordiazepoxide; assay type: functional, cell-based; in short: as §1
[15] = molecular target: T2, GABA-A receptor; alpha-1/beta-3/gamma-2 (Homo sapiens); experiment: Efficacy against recombinant human GABA-Aalpha1 plus beta-3-gamma-2 expressed in L(tk-) cells by whole cell patch clamp method relative to chlordiazepoxide; assay type: functional, cell-based; in short: as §1
[16] = molecular target: T1, GABA-A receptor; alpha-5/beta-3/gamma-2 (Homo sapiens); experiment: Efficacy against recombinant human GABA-Aalpha5 plus beta-3-gamma-2 expressed in L(tk-) cells by whole cell patch clamp method relative to chlordiazepoxide; assay type: functional, cell-based; in short: as §1

Compound	Efficacy [1]	Efficacy [2]	clearance [3]	metabolised [4]	Efficacy [5]	Occ50 [6]	bioavailability [7]	Ki [8]	Ki [9]	metabolised [10]	metabolised [11]	half-life [12]	Ki [13]	Efficacy [14]	Efficacy [15]	Activity [6]	Efficacy [16]
Fc1cnccc1-c1cc(-c2ccc(F)c(-c3ncccc3F)c2)cnn1	-3%	0.24	91 mL/min/kg	8%	-8%	7.2 mg/kg	5%	5.6 nM	7.7 nM	8%	17%	48 min	0.9 nM	0.58			
Fc1ccc(-c2cc(-c3ccc(F)c(-c4ncc(F)cc4F)c3)cnn2)c(F)c1				18%		4.6 mg/kg		3.1 nM	1.4 nM	< 5%	13%			0.42	0.07		
Fc1cnc(-c2cc(-c3cnnc(-c4ncccc4F)c3)ccc2F)c(F)c1					-26%			1.7 nM	3.2 nM	< 5%	< 5%		0.4 nM	0.17		< 0.2 mg/kg	0.14
Fc1ccc(-c2cnnc(-c3c(F)cccc3F)c2)cc1-c1ncccc1F				24%	-5%			0.4 nM	0.3 nM	13%	19%		0.1 nM	0.24			
Fc1ccc(-c2cnnc(-c3c(F)cncc3F)c2)cc1-c1ncccc1F				9%	-7%	< 0.2 mg/kg		3.2 nM	3 nM	9%	9%		0.8 nM	0.39			
